By logD is commonly meant the decadic logarithm of the distribution of all forms, ionised or not, between an organic phase and buffer at a given pH.

The values that follow come from ChEMBL document CHEMBL2021915, “Synthesis, characterization and biological activity of hydroxyl-bisphosphonic analogs of bile acids” (Eur J Med Chem, 2012).

Molecules are shown by their SMILES. Active and inactive are the calls of the source. The rule behind the calls is not given here.

Data set [1] has as its system Hydroxyapatite. Briefly: Binding affinity to hydroxyapatite assessed as unadsorbed compound level at 40 mg after 96 hrs using 10 mg/ml of hydroxyapatite by NMR analysis relative to control. Put shortly:
(§1)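 Compound (about 40 mg) dissolved in 10 mL bidistilled water, pH adjusted to 7.4, stirred at 25 °C in a capped vial with hydroxyapatite; remaining unadsorbed compound in solution followed over time by NMR signal relative to starting signal.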

The subject of data set [2] is Hydroxyapatite. The data set is described as follows: Binding affinity to hydroxyapatite assessed as unadsorbed compound level at 40 mg after 48 hrs using 5 mg/ml of hydroxyapatite by NMR analysis relative to control. Put shortly:
as §1

The test system of the next data set is Osteoclast. The data set is described as follows: Induction of apoptosis in human multinucleated osteoclasts obtained from PBMC assessed as formation of apoptotic nuclear bodies at 10^-5 M after 7 days by Hoechst 33258 staining. Type of data set: functional, cell-based. An outline of the steps:
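PBMC-derived osteoclasts (7 days in SH-SY5Y-conditioned differentiation medium) then exposed to compound (10^-5, 10^-7, 10^-9 M) for a further 7 days. Fixed, stained with phalloidin-TRITC (F-actin rings) and Hoechst 33258; multinucleated cells with apoptotic nuclear bodies counted over whole well at 40×, as % of multinucleated TRACP-positive cells. 4 cultures, two donors.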

For data set [3], the system named is PBMC. The data set is described as follows: Inhibition of osteoclastogenesis in human osteoclasts obtained from PBMC assessed as formation of TRAPC positive multinucleated cells at 10^-5 to 10^-9 M after 7 days. It is filed as functional, cell-based. Put shortly:
(§2)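 Human PBMC from buffy coats (Ficoll), adherent monocytes at 3 × 10^6 cells/cm2 differentiated in DMEM/10% FBS with 25% SH-SY5Y conditioned supernatant, compound (10^-5, 10^-7, 10^-9 M) added with differentiation medium for 7 days. TRACP-positive multinucleated cells counted after fixation and TRACP staining; untreated differentiated cultures = 100%. Duplicates; 4 cultures from two donors.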

The subject of data set [4] is Hydroxyapatite. The data set is described as follows: Binding affinity to hydroxyapatite assessed as unadsorbed compound level at 40 mg after 24 hrs using 2.5 mg/ml of hydroxyapatite by NMR analysis relative to control. An outline of the steps:
as §1

The subject of data set [5] is Hydroxyapatite. The data set is described as follows: Binding affinity to hydroxyapatite assessed as unadsorbed compound level at 40 mg after 72 hrs using 7.5 mg/ml of hydroxyapatite by NMR analysis relative to control. Put shortly:
as §1

Data set [6] has as its system Hydroxyapatite. Briefly: Binding affinity to hydroxyapatite assessed as unadsorbed compound level at 40 mg after 3 hrs using 2.5 mg/ml of hydroxyapatite by NMR analysis relative to control. An outline of the steps: as §1
A short description of data set [7]: Distribution coefficient, log D of the compound at pH 7.4. Conditions: octanol/water. Type of data set: physicochemical. An outline of the steps:
(§3)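 Log D values were obtained by calculation, not by experimental partitioning.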

Data set [8] can be described thus: Distribution coefficient, log D of the compound at pH 1.5. It is filed as physicochemical. The following applies: octanol/water. An outline of the steps: as §3
Data set [9] can be described thus: Solubility of the compound in L929 cell culture medium. Type of data set: physicochemical.
Data set [10] relates to Hydroxyapatite. The data set is described as follows: Binding affinity to hydroxyapatite assessed as unadsorbed compound level at 20 mg after 24 hrs using 2.5 mg/ml of hydroxyapatite by NMR analysis relative to control. An outline of the steps: (§4)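 Bisphosphonate salt dissolved in bidistilled water, pH adjusted to 7.4, and magnetically stirred at 25 °C for the hydroxyapatite adsorption test.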

The test system of data set [11] is Hydroxyapatite. The data set is described as follows: Binding affinity to hydroxyapatite assessed as unadsorbed compound level at 20 mg after 48 hrs using 5 mg/ml of hydroxyapatite by NMR analysis relative to control. Put shortly: as §4
The subject of data set [12] is Hydroxyapatite. The data set is described as follows: Binding affinity to hydroxyapatite assessed as unadsorbed compound level at 20 mg after 72 hrs using 7.5 mg/ml of hydroxyapatite by NMR analysis relative to control. An outline of the steps: as §4
The test system of data set [13] is L929. The data set is described as follows: Cytotoxicity against mouse L929 cells assessed as cell viability after 72 hrs by neutral-red uptake assay. Conditions: l929, 72 h. It is filed as cell-based. Put shortly:
(§5)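 L929 mouse fibroblasts in MEM/10% FCS, 0.8 × 10^3 cells/well, adhered 24 h, then exposed to serial dilutions (10^-4 to 10^-10 M; 10^-2 M PBS pH 7.4 stocks) for 72 h. Neutral red 2 h at 37 °C, extracted with ethanol/acetic acid, OD 540 nm, blank-subtracted; ratio to medium-only control. Triplicate wells, 9 experiments.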

Data set [14] relates to Hydroxyapatite. The data set is described as follows: Binding affinity to hydroxyapatite assessed as unadsorbed compound level at 20 mg after 96 hrs using 10 mg/ml of hydroxyapatite by NMR analysis relative to control. Put shortly: as §4
In data set [15] the test system is Hydroxyapatite. Briefly: Binding affinity to hydroxyapatite assessed as unadsorbed compound level at 20 mg after 3 hrs using 2.5 mg/ml of hydroxyapatite by NMR analysis relative to control. An outline of the steps: as §4
Data set [16] relates to L929. The data set is described as follows: Cytotoxicity against mouse L929 cells assessed as cell viability at 10^-4 to 10^-5 M after 72 hrs by neutral-red uptake assay relative to neridronate. The following applies: l929, 72 h. Type of data set: cell-based. An outline of the steps: as §5
For data set [17], the system named is PBMC. Briefly: Inhibition of osteoclastogenesis in human osteoclasts obtained from PBMC assessed as formation of TRAPC positive multinucleated cells at 10^-5 M after 7 days. Type of data set: functional, cell-based. An outline of the steps: as §2

For `C[C@H](CCC(O)(P(=O)(O)O)P(=O)(O)O)[C@H]1CC[C@H]2[C@@H]3[C@H](O)C[C@@H]4C[C@H](O)CC[C@]4(C)[C@H]3CC[C@]12C` [listing 1 of 2 here], the Activity was 3% with Hydroxyapatite [1]; 32% in the data set on Hydroxyapatite [2]; 64% with Hydroxyapatite [4]; 12% in the data set on Hydroxyapatite [5]; 91% with Hydroxyapatite [6]. Also, in the data set on Osteoclast, the outcome was Active. The inhibition entry in the data set on PBMC [3] is “Active”.
Regarding `C[C@H](CCC(O)(P(=O)(O)O)P(=O)(O)O)[C@H]1CC[C@H]2[C@@H]3[C@@H](O)C[C@@H]4C[C@H](O)CC[C@]4(C)[C@H]3CC[C@]12C`, the logD in [7] (read-out: logD) was -3.34; in [8], 0.44.
As to `C[C@H](CCC(O)(P(=O)([O-])O)P(=O)([O-])O)[C@H]1CC[C@H]2[C@@H]3[C@@H](O)C[C@@H]4C[C@H](O)CC[C@]4(C)[C@H]3CC[C@]12C.[Na+].[Na+]`, the solubility entry in [9] is “Insoluble”.
On to `C[C@H](CCC(O)(P(=O)(O)O)P(=O)(O)O)[C@H]1CC[C@H]2[C@@H]3[C@H](O)C[C@@H]4C[C@H](O)CC[C@]4(C)[C@H]3C[C@H](O)[C@]12C`, for which the logD in data set [7] was -4.53; in data set [8] it was -0.76.
Turning to `NCCCCCC(O)(P(=O)(O)O)P(=O)(O)O` [NERIDRONIC ACID], the Activity in the data set on Hydroxyapatite [10] was 96%; in the data set on Hydroxyapatite [11], 85%; in the data set on Hydroxyapatite [12] it was 82%; with L929 [13], “Dose-dependent effect”; with Hydroxyapatite [14], 67%; with Hydroxyapatite [15], 98%. Besides, the outcome with Osteoclast was Active. Also, the inhibition entry in the data set on PBMC [3] was “Active”.
For the compound `C[C@H](CCC(O)(P(=O)([O-])O)P(=O)([O-])O)[C@H]1CC[C@H]2[C@@H]3[C@H](O)C[C@@H]4C[C@H](O)CC[C@]4(C)[C@H]3CC[C@]12C.[Na+].[Na+]`, the results for the Activity result in the data set on L929 [16] and with L929 [13] were “Non-toxic” and “Dose-dependent effect”, respectively.
Turning to `C[C@H](CCC(=O)O)[C@H]1CC[C@H]2[C@@H]3[C@H](O)C[C@@H]4C[C@H](O)CC[C@]4(C)[C@H]3CC[C@]12C`, in the data set on PBMC [17], the inhibition result is “Active”. Besides, in the data set on Osteoclast, the outcome was Active.
Consider `C[C@H](CCC(O)(P(=O)([O-])O)P(=O)([O-])O)[C@H]1CC[C@H]2[C@@H]3[C@H](O)C[C@@H]4C[C@H](O)CC[C@]4(C)[C@H]3C[C@H](O)[C@]12C.[Na+].[Na+]`, for which the solubility result in [9] is “Insoluble”.
Regarding `C[C@H](CCC(O)(P(=O)(O)O)P(=O)(O)O)[C@H]1CC[C@H]2[C@@H]3[C@H](O)C[C@@H]4C[C@H](O)CC[C@]4(C)[C@H]3CC[C@]12C` [listing 2 of 2 here], the logD in data set [7] (read-out: logD) was -3.34; in data set [8], 0.44.
Consider `O=P(O)(O)C(Cl)(Cl)P(=O)(O)O` [CLODRONIC ACID], for which the Activity came to 100% in the data set with Hydroxyapatite [10]; 100% with Hydroxyapatite [11]; 96% in the data set on Hydroxyapatite [12]; 93% in the data set on Hydroxyapatite [14]; 100% in the data set on Hydroxyapatite [15]. Further, the values for the logD in [7] and in [8] were -5.04 and -1.32, respectively.
